According to ChEMBL document CHEMBL1165977, “Novel analogues of Istaroxime, a potent inhibitor of Na(+),K(+)-ATPase: Synthesis, structure-activity relationship and 3D-quantitative structure-activity relationship of derivatives at position 6 on the androstane scaffold” (Bioorg Med Chem, 2010):

Assays:
[1] = Inhibition of dog kidney Na+K+-ATPase assessed as hydrolysis of [32P]ATP; set-up: species or system Canis lupus familiaris
How it was run: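 Dog kidney Na+,K+-ATPase, isolated and purified by the Jørgensen method. Enzyme activity was read as % hydrolysis of 32P-ATP with versus without test compound. IC50 was obtained by nonlinear least-squares curve fitting, as the mean of two or three experiments.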

[2] = test system: Cavia porcellus; experiment: Positive inotropic activity in guinea pig atria assessed as increase in […] at 0.16 ml/min, iv; assay type: functional
[3] = species on record: Cavia porcellus; experiment: Positive inotropic activity in electrically driven guinea pig atria assessed as maximal concentration required to increase in […]; assay type: functional
[4] = Therapeutic index, ratio of lethal dose to ED80 for inotropic activity in guinea pig; assay type: organism-based, Cavia porcellus; details: in vivo
How it was run: (§1)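 Anesthetized guinea pigs with a jugular vein cannula and an intubated trachea for spontaneous respiration. After stabilization, drug was infused iv at 0.16 mL/min until death or for up to 90 min. Vehicle was DMSO diluted in physiological solution to 1% DMSO final. Read-out was +dP/dt_max. ED80 (dose raising +dP/dt_max by 80%) came from the dose–response, and the doses giving maximum inotropy and death were recorded, giving the lethal dose/ED80 ratio.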

[5] = test system: Cavia porcellus; experiment: Positive inotropic activity in iv dosed guinea pig atria assessed as concentration required to increase in […]; assay type: functional
[6] = test system: Cavia porcellus; experiment: Toxicity in guinea pig assessed as death at 0.16 ml/min, iv up to 90 mins; assay type: organism-based; details: in vivo, 1.5 h; how it was run: as §1

SMILES | IC50 [1] [nM] | Emax [2] [%] | Activity [3] [µM/g] | selectivity ratio [4] | ED80 [5] [µM/g] | Activity [6]
C[C@]12CC/C(=N\OCCN)C[C@@H]1/C(=N/O)C[C@@H]1[C@@H]2CC[C@]2(C)C(=O)CC[C@@H]12.Cl | 24 | 180 | 4.3 | 11 | 0.84 | 
C[C@]12CC/C(=N\OCCN)C[C@@H]1[C@@H](NC=O)C[C@@H]1[C@@H]2CC[C@]2(C)C(=O)CC[C@@H]12.O=C(O)/C=C/C(=O)O | 160 | 174 | 27 | 33 | 2 | 
CNCCCO/N=C1\CC[C@@]2(C)[C@H](C1)[C@@H](CO)C[C@@H]1[C@@H]2CC[C@]2(C)C(=O)CC[C@@H]12.Cl | 690 | 263 | 9 | 28 | 1.5 | 
CO[C@H]1C[C@@H]2[C@H](CC[C@]3(C)C(=O)CC[C@@H]23)[C@@]2(C)CC/C(=N\OCCN)C[C@H]12.Cl | 710 | 167 | 18 | 9 | 4.3 | 
C[C@]12CC/C(=N\OCCN)C[C@@H]1[C@@H](CCO)C[C@@H]1[C@@H]2CC[C@]2(C)C(=O)CC[C@@H]12.Cl | 320 | 238 | 17 | 23 | 2.5 | 
C[C@H]1O[C@@H](O[C@H]2[C@@H](O)C[C@H](O[C@H]3[C@@H](O)C[C@H](O[C@H]4CC[C@@]5(C)[C@H](CC[C@@H]6[C@@H]5C[C@@H](O)[C@]5(C)[C@@H](C7=CC(=O)OC7)CC[C@]65O)C4)O[C@@H]3C)O[C@@H]2C)C[C@H](O)[C@@H]1O [DIGOXIN] | 310 |  | 0.97 | 3.2 | 0.41 | Toxic
COC[C@H]1C[C@@H]2[C@H](CC[C@]3(C)C(=O)CC[C@@H]23)[C@@]2(C)CC/C(=N\O[C@@H]3CCNC3)C[C@H]12.O=C(O)/C=C/C(=O)O | 320 | 201 | 12 |  | 6.8 | Non-toxic
C[C@]12CC/C(=N\O[C@@H]3CCNC3)C[C@@H]1[C@@H](CCO)C[C@@H]1[C@@H]2CC[C@]2(C)C(=O)CC[C@@H]12.Cl | 58 | 183 | 5.1 |  | 1.9 | Non-toxic
CNCCCO/N=C1\CC[C@@]2(C)[C@H](C1)[C@@H](NC=O)C[C@@H]1[C@@H]2CC[C@]2(C)C(=O)CC[C@@H]12.Cl | 1100 | 177 | 2.8 | 47 | 0.93 | 
C[C@]12CC/C(=N\O[C@@H]3CCNC3)C[C@@H]1[C@@H](NC=O)C[C@@H]1[C@@H]2CC[C@]2(C)C(=O)CC[C@@H]12.Cl | 41 | 142 | 6 | 11 | 1.6 | 
COC(=O)[C@H]1C[C@@H]2[C@H](CC[C@]3(C)C(=O)CC[C@@H]23)[C@@]2(C)CC/C(=N\O[C@@H]3CCNC3)C[C@H]12.Cl | 160 | 164 | 23 |  | 11 | Non-toxic
C[C@]12CC/C(=N\O[C@@H]3CCNC3)C[C@@H]1/C(=N/O)C[C@@H]1[C@@H]2CC[C@]2(C)C(=O)CC[C@@H]12.Cl | 16 | 144 | 4.3 |  | 1.5 | Non-toxic
C[C@]12CC/C(=N\OCCN)C[C@@H]1[C@@H](O[N+](=O)[O-])C[C@@H]1[C@@H]2CC[C@]2(C)C(=O)CC[C@@H]12.O=C(O)/C=C/C(=O)O | 330 | 172 | 9.8 | 8 | 3.6 | 
